T cell HTS: T cell immune modulation candidate | response (vesicle binding), % at 7 µM | 0.068% of 330,000 active | 2C CD8+ T cell-vesicle binding, flow cytometry; hits give low values;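 active = response, share of CD8 T cells binding vesicles, and their 90th percentile fluorescence all below set limits, cut at about 80% in these data, passing the limit was not always enough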;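 note: values below 100% mean blocked vesicle binding to the CD8+ T cells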
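Benchmarks: naked versus QL9-loaded vesicles / Assay system: purified 2C TCR transgenic mouse naive CD8+ T cells / Technique: high-throughput flow cytometry with anti-B7-1 and anti-CD8 staining / Timing: Cell–vesicle co-incubation 1.5 h at 37 °C, staining 20 min on ice / Read-out: percent CD8+ FL2 mean versus row control / Probe or stimulus: QL9-loaded Drosophila micro-vesicles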
CR mimetic SO: caloric restriction mimetics inhibiting age-related superoxide in yeast; superoxide response (% of plate mean), % at 10 µM; S. cerevisiae aged cells, superoxide DHE fluorescence; hits give low values; AID 2690; 0.18% of 330,000 active;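 active = superoxide response under a set limit, about three screen SD below normal, cut at about 65% in these data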;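 note: yeast aged for seven days with compound at 30 °C before DHE staining; 100% = average MFI of all compound-treated wells on the plate with controls excluded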
S1P3 antagonist: blocks the human S1P3 receptor. inhibition, % at 4.98 µM. Q99500. CHO S1P3 NFAT-BLA reporter, FRET fluorescence, antagonist mode. AID 485. 0.27% of 170,000 active;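 active = inhibition above the plate cutoff, the mean inhibition of test wells on that plate plus 3 SD, cut at about 28% in these data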;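 note: cells challenged with S1P at its EC80 of 0.8 µM; blue over green emission ratio from cleaved BLA substrate after 4 h stimulation; 0% = S1P-stimulated wells and 100% = unstimulated DMSO-only wells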
Target sequence (Q99500 whole entry, looked up): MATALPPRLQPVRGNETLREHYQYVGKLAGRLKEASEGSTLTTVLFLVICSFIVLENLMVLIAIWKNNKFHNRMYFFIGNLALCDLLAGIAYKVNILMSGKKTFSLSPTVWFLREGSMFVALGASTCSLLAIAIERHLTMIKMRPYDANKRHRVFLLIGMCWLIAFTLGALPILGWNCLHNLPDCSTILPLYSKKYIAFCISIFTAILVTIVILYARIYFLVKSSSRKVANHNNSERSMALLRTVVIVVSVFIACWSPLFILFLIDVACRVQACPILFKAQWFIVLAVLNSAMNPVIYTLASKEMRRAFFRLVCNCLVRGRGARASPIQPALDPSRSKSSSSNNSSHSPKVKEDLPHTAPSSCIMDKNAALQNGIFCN
Superoxide pick: yeast aging superoxide inhibition, cherry pick confirmation; superoxide response (% of plate), % at 10 µM; AID 434994; shares compounds with CR mimetic SO; 1% of 850 active; S. cerevisiae aging, superoxide DHE fluorescence; hits give low values;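 active = superoxide signal below 65% of the plate average of sample wells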;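 note: cells aged with compound for 7 days at 30 degrees C before staining; 100% equals mean DHE fluorescence of all compound wells on the plate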
DHE fluor count: DHE fluorescence interference, counter-screen artifact | S. cerevisiae BY4741, flow cytometry; hits give low values | AID 435000 | shares compounds with CR mimetic SO | 850 tested, under 10 active | fluorescence response, % at 10 µM;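 active = fluorescence response below 15%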;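 note: percent of the mean fluorescence averaged over all compound wells on the plate; lower means stronger quenching of DHE signal or ROS scavenging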
Starred values were filed as active, the others as inactive. Only some compounds are listed: those with a hit (about 0.41% of all), similar ones and a draw of the others.

`O=C(COC(=O)CN1C(=O)NC2(CCCCC2)C1=O)Nc1cc(F)ccc1F` gave T cell HTS 334 and CR mimetic SO 89.
Screening c1ccc(-c2cn3nc(-c4ccccc4)c(-c4ccccc4)nc3n2)cc1 returned T cell HTS 360 and CR mimetic SO 103.
`CC(=NCCc1ccccc1)C1=C(O)C(c2ccccc2)OC1=O` (stereo not given) gave T cell HTS 226, CR mimetic SO 52*, S1P3 antagonist -3, Superoxide pick 92 and DHE fluor count 98.
`CC(C)(C)OC(=O)N1CCC(C(=O)Nc2cccc(C(=O)N3CCOCC3)c2)CC1` gave T cell HTS 202 and CR mimetic SO 99.
Screening COc1ccc(CCNC(=O)CNS(=O)(=O)c2ccc(N(C)C)c([N+](=O)[O-])c2)cc1OC returned T cell HTS 85, CR mimetic SO 65*, Superoxide pick 100 and DHE fluor count 99.
`O=S(=O)(Nc1ccc(Cc2ccncc2)cc1)c1ccc(Br)cc1` gave T cell HTS 366 and CR mimetic SO 111.
CC1CCCC(C)N1C(=O)COC(=O)CCC1CCCC1 (stereo not given) was read as T cell HTS 847 and CR mimetic SO 85.
Screening Cc1cccc(NC(=O)c2nc[nH]c2C(=O)N[C@@H](CC(C)C)C(=O)OCc2ccccc2)c1 returned T cell HTS 749, CR mimetic SO 63*, Superoxide pick 91 and DHE fluor count 94.
Screening COc1cc(C)ccc1S(=O)(=O)N1CCCCCC1 returned T cell HTS 194, CR mimetic SO 100 and S1P3 antagonist 13.
`CSc1ccc(CN2CCCC(N3CCN(c4ccccc4)CC3)C2)cc1` (stereo not given) gave T cell HTS 119 and CR mimetic SO 105.
For COc1ccccc1OCCNC(=O)c1ccc(S(=O)(=O)N(C)C)cc1 the results were T cell HTS 461, CR mimetic SO 98 and S1P3 antagonist -2.
`Cc1ccc(C(=O)CC(=O)c2ccc(C)cc2O)cc1` gave T cell HTS 157 and CR mimetic SO 101.
CN(C(=O)Nc1cccc(C(F)(F)F)c1)C1CCCCC1 was read as T cell HTS 288, CR mimetic SO 54*, S1P3 antagonist -12, Superoxide pick 91 and DHE fluor count 103.
`O=C(CN1CCN(c2ccccn2)CC1)Nc1ccccc1F` gave T cell HTS 229 and CR mimetic SO 95.
Cc1ccccc1NC(=O)c1c(Cl)nc(C)c(Cl)c1C was read as T cell HTS 273, CR mimetic SO 116 and S1P3 antagonist -1.
`COc1cc(C2=NOC(C(=O)Nc3ccc(C)cc3)C2)cc(OC)c1OC` (stereo not given) gave T cell HTS 497, CR mimetic SO 85 and S1P3 antagonist -39.
COc1ccc(C2(C)NC(=O)N(CC(=O)c3cc(C)n(C4CC4)c3C)C2=O)cc1OC (stereo not given) was read as T cell HTS 289 and CR mimetic SO 92.
For NC(=NC(=O)c1ccc(OC(F)(F)F)cc1)c1ccc(C(F)(F)F)cn1 the results were T cell HTS 359, CR mimetic SO 62*, S1P3 antagonist -8, Superoxide pick 108 and DHE fluor count 120.
For O=C(CN1CCCC1)Nc1cc(C(F)(F)F)ccc1Cl the results were T cell HTS 358, CR mimetic SO 96 and S1P3 antagonist -5.
`O=C(Cc1ccc(-n2c(=O)[nH]c3ccccc3c2=O)cc1)N1CCN(c2ccccc2)CC1` gave T cell HTS inactive, CR mimetic SO 107 and S1P3 antagonist 6.
`CC(C)c1ccc(C(=O)CSc2ncn[nH]2)cc1` gave T cell HTS 500, CR mimetic SO 116 and S1P3 antagonist -15.
Screening Cc1ccccc1-c1nc(CS(=O)(=O)CC(=O)NCCCN2CC(C)CC(C)C2)c(C)o1 (stereo not given) returned T cell HTS 212, CR mimetic SO 65*, Superoxide pick 94 and DHE fluor count 90.
For Cc1ccc(NC(=O)COC(=O)C2COc3ccccc3O2)cc1 (stereo not given) the results were T cell HTS 628 and CR mimetic SO 88.
Screening Cc1ccc(C(=O)N2CCN(c3ccccc3)CC2)cc1C returned T cell HTS 378, CR mimetic SO 91, S1P3 antagonist 3, Superoxide pick 90 and DHE fluor count 89.
Screening COc1ccc(S(=O)(=O)N2CCN(C(=O)c3cc(C)on3)CC2)cc1 returned T cell HTS 332 and CR mimetic SO 117.
COc1ccc(CN(C)C(=O)C2CCN(C(=O)Nc3ccccc3)CC2)cc1 was read as T cell HTS 134 and CR mimetic SO 101.
Cc1cccc(-n2ncc3c(N4CCCC4)ncnc32)c1 was read as T cell HTS 0.0*, CR mimetic SO 104, S1P3 antagonist 28, Superoxide pick 92 and DHE fluor count 109.

High-throughput results as filed in PubChem BioAssay.
